pIC50: −log10 of the molar value. Converted amounts (≈) assume the structure as drawn. The source made the active and inactive calls. The rule behind the calls is not given here.
How the values were obtained:
[1] = Hematotoxicity against RBC assessed as formation of methemoglobin at 20 ug/ml relative to control; format: cell-based; settings: erythrocyte
Method in brief: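 Metabolism-linked methemoglobin toxicity in vitro. Percent MetHb formation was determined at 20 µg/mL of compound relative to vehicle control.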

[2] = system: Plasmodium falciparum; assay: Antimalarial activity against chloroquine-sensitive Plasmodium falciparum D6 by LDH assay; format: functional, organism-based
Method in brief: (§1)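 Antiplasmodial activity was measured in vitro against P. falciparum blood-stage cultures. Read-out was parasite lactate dehydrogenase (LDH) activity, with IC50 values expressed in µg/mL. The same protocol was used for the D6 and W2 strains.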

[3] = system: Plasmodium falciparum; assay: Antimalarial activity against chloroquine-resistant Plasmodium falciparum W2 by LDH assay; format: functional, organism-based; method in brief: as §1
[4] = system: Vero; assay: Cytotoxicity against african green monkey Vero cells up to 10 ug/ml by neutral red assay; format: cell-based; settings: chlorocebus sabaeus
Method in brief: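 Vero (monkey kidney) cells were exposed up to a highest concentration of 10 µg/mL. Viability was read by neutral red uptake.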

[5] = Inhibition of beta-hematin formation; format: functional
[6] = system: Leishmania donovani; assay: Antileishmanial activity against promastigotes of Leishmania donovani by alamar blue assay; format: functional, organism-based
[7] = system: Candida albicans; assay: Antifungal activity against Candida albicans ATCC 90028 at 20 ug/ml; format: functional, organism-based
[8] = system: Cryptococcus neoformans; assay: Antifungal activity against Cryptococcus neoformans ATCC 90113; format: functional, organism-based
[9] = system: Staphylococcus aureus; assay: Antibacterial activity against methicillin-resistant Staphylococcus aureus ATCC 43300 by CLSI method; format: functional, organism-based
Method in brief: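 Broth dilution method (NCCLS M7-A5). […] MIC is the lowest concentration allowing no detectable growth. MBC is the lowest concentration killing the organism. Highest test concentration was 20 µg/mL.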

[10] = system: Mycobacterium intracellulare; assay: Antibacterial activity against Mycobacterium intracellular ATCC 23068 at 20 ug/ml by CLSI method; format: functional, organism-based
[11] = Plasmodium falciparum, D6, read-out: IC50
[12] = Plasmodium falciparum, W2, read-out: IC50
[13] = Leishmania donovani, read-out: IC50

Structure (SMILES) | Methemoglobin formation [1] [%] | IC50 [2, 11] [µg/mL] | IC50 [3, 12] [µg/mL] | Activity [4] | pIC50 [5] | IC90 [6] | IC50 [6, 13] [µg/mL] | IC90 ([6]; Leishmania donovani) [µg/mL] | IC50 [2] | other results
COc1cc(NC(C)CCCNC(=O)c2cncc(C(=O)NCCCC(C)Nc3cc(OC)cc4cccnc34)c2)c2ncccc2c1.Cl (stereo unspecified) | 5.5 | 3.3 | 3 | Non-toxic | 3.96 | inactive | 18 | – | – | –
COc1cc(NC(C)CCCNC(=O)c2ccncc2C(=O)NCCCC(C)Nc2cc(OC)cc3cccnc23)c2ncccc2c1.Cl (stereo unspecified) | 3.55 | 3 | 1.7 | Non-toxic | 3.97 | inactive | – | – | – | IC50 [6]: Not Active
COc1cc(NC(C)CCCNC(=O)NC(CCCN)C(=O)NCCCC(C)Nc2cc(OC)cc3cccnc23)c2ncccc2c1.Cl (single isomer, unassigned; 37) | 7.9 | 2.8 | 2 | Non-toxic | 4.06 | – | 14 | 40 | – | IC50 [7]: Not Active; IC50 [8]: 15 µg/mL; MFC [8]: 20 µg/mL; MIC [8]: 20 µg/mL
COc1cc(NC(C)CCCNC(=O)C(=O)NCCCC(C)Nc2cc(OC)cc3cccnc23)c2ncccc2c1.Cl.Cl (stereo unspecified) | 6.45 | – | – | Non-toxic | < 3.00 | – | 15 | > 40 | Not Active | IC50 [3]: Not Active
COc1cc(NC(C)CCCNC(=O)c2cccc(C(=O)NCCCC(C)Nc3cc(OC)cc4cccnc34)n2)c2ncccc2c1.Cl (stereo unspecified) | 5.7 | – | 2.3 | Non-toxic | 3.91 | inactive | 6.5 | – | – | –
COc1cc(NC(C)CCCN)c2nc(C(C)(C)C)ccc2c1 (stereo unspecified) | – | – | – | – | 5.54 | – | – | – | – | –
N=C(N)c1ccc(OCCCCCOc2ccc(C(=N)N)cc2)cc1 [PENTAMIDINE] | – | – | – | – | – | – | – | 3.8 (≈ 11.2 µM) | – | –
COc1cc(NC(C)CCCNC(=O)NC(CCCN)C(=O)NCCCC(C)Nc2cc(OC)cc3cccnc23)c2ncccc2c1.Cl (single isomer, unassigned; 40) | 6.1 | 4.2 | 2.8 | Non-toxic | 3.81 | – | 18 | 39 | – | IC50 [9]: 10 µg/mL; MIC [9]: 20 µg/mL; IC50 [10]: Not Active; IC50 [7]: Not Active; IC50 [8]: 7 µg/mL
COc1cc(NC(C)CCCNC(=O)c2ccncc2C(=O)NCCCC(C)Nc2cc(OC)cc3ccc(C(C)(C)C)nc23)c2nc(C(C)(C)C)ccc2c1.Cl (stereo unspecified) | 1.2 | 1.5 | 0.87 | Non-toxic | 4.15 | – | 16 | 31 | – | IC50 [9]: 15 µg/mL; MBC [9]: 20 µg/mL; MIC [9]: 20 µg/mL; IC50 [10]: Not Active; MBC [10]: inactive; MIC [10]: inactive
COc1cc(NC(C)CCCNC(=O)NC(=O)NCCCC(C)Nc2cc(OC)cc3ccc(C(C)(C)C)nc23)c2nc(C(C)(C)C)ccc2c1.Cl.Cl (stereo unspecified) | 8.8 | – | – | Non-toxic | < 3.00 | – | 25 | > 40 | Not Active | IC50 [3]: Not Active
COc1cc(NC(C)CCCNC(=O)c2cncc(C(=O)NCCCC(C)Nc3cc(OC)cc4ccc(C(C)(C)C)nc34)c2)c2nc(C(C)(C)C)ccc2c1.Cl (stereo unspecified) | 0.55 | – | – | Non-toxic | 3.92 | inactive | 19 | – | – | –
COc1cc(NC(C)CCCNC(=O)c2cccc(C(=O)NCCCC(C)Nc3cc(OC)cc4ccc(C(C)(C)C)nc34)n2)c2nc(C(C)(C)C)ccc2c1.Cl (stereo unspecified) | 0.25 | – | 4.5 | Non-toxic | < 3.00 | inactive | – | – | Not Active | IC50 [6]: Not Active
COc1cc(NC(C)CCCNC(=O)NC(CCCNC(=N)N)C(=O)NCCCC(C)Nc2cc(OC)cc3cccnc23)c2ncccc2c1.Cl (single isomer, unassigned; 39) | 5.5 | 2.4 | 1.5 | Non-toxic | 4.06 | – | 19 | 36 | – | IC50 [9]: 15 µg/mL; MBC [9]: 20 µg/mL; IC50 [10]: Not Active; IC50 [7]: Not Active; IC50 [8]: 15 µg/mL; MFC [8]: 20 µg/mL; MIC [8]: 20 µg/mL
COc1cc(NC(C)CCCNCC(=O)NCCCC(C)Nc2cc(OC)cc3cccnc23)c2ncccc2c1.Cl.Cl (stereo unspecified) | 20.3 | – | – | Non-toxic | < 3.00 | inactive | 20 | – | Not Active | IC50 [3]: Not Active
C[C@@H]1[C@H](O)[C@@H](C)/C=C/C=C/C=C/C=C/C=C/C=C/C=C/[C@H](O[C@@H]2O[C@H](C)[C@@H](O)[C@H](N)[C@@H]2O)C[C@@H]2O[C@](O)(C[C@@H](O)C[C@@H](O)[C@H](O)CC[C@@H](O)C[C@@H](O)CC(=O)O[C@H]1C)C[C@H](O)[C@H]2C(=O)O [AMPHOTERICIN B] | – | – | – | – | – | – | – | 0.35 (≈ 0.379 µM) | – | –
C[C@@H]1CC[C@H]2[C@@H](C)C(=O)O[C@@H]3O[C@@]4(C)CC[C@@H]1[C@]32OO4 [ARTEMISININ] | – | 0.015 (≈ 0.0531 µM) | – | – | – | – | – | – | – | –
COc1cc(NC(C)CCCNC(=O)N[C@@H](CCCCN)C(=O)NCCCC(C)Nc2cc(OC)cc3ccc(C(C)(C)C)nc23)c2nc(C(C)(C)C)ccc2c1.Cl (stereo partly specified) | 1.1 | – | – | Non-toxic | < 3.00 | – | 19 | 38 | Not Active | IC50 [3]: Not Active; IC50 [9]: 8 µg/mL; MBC [9]: 20 µg/mL; MIC [9]: 20 µg/mL; IC50 [10]: Not Active; MBC [10]: inactive; MIC [10]: inactive
COc1cc(NC(C)CCCNSC(=O)NCCCC(C)Nc2cc(OC)cc3cccnc23)c2ncccc2c1.Cl.Cl (stereo unspecified) | 10.9 | – | 4.76 | Non-toxic | 3.82 | – | 20 | 38 | Not Active | –
COc1cc(NC(C)CCCNC(=S)NCCCC(C)Nc2cc(OC)cc3ccc(C(C)(C)C)nc23)c2nc(C(C)(C)C)ccc2c1.Cl.Cl (stereo unspecified) | 0.75 | 3 | 2.3 | Non-toxic | < 3.00 | – | 9 | 31 | – | –
COc1cc(NC(C)CCCNC(=O)NC(CCCCN)C(=O)NCCCC(C)Nc2cc(OC)cc3cccnc23)c2ncccc2c1.Cl (single isomer, unassigned) | 3.75 | 2.7 | 2.7 | Non-toxic | 4.10 | – | 18 | > 40 | – | –

From ChEMBL document CHEMBL1641445, “Synthesis, antiprotozoal, antimicrobial, β-hematin inhibition, cytotoxicity and methemoglobin (MetHb) formation activities of bis(8-aminoquinolines)” (Bioorg Med Chem, 2011)
